Results: ChEMBL document CHEMBL4145556, “Carbazole-, Aspidofractinine-, and Aspidocarpamine-Type Alkaloids from Pleiocarpa pycnantha” (J Nat Prod, 2018)

Experiments:
HEK293 = assay: Cytotoxicity against HEK293 cells assessed as reduction in cell viability by CMFDA dye based fluorescence assay; conditions: human
How it was run: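 Viability of HEK293/NF-κB-luc cells was tracked with 2.5 μM CMFDA loaded 1 h before seeding at 10^4 cells/well. After overnight incubation, samples were added with 20 ng/mL TNF-α for 5 h. Fluorescence was read after lysis. Duplicate wells, three independent experiments.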

[1] = Inhibition of TNFalpha stimulated NF-kappaB (unknown origin) expressed in HEK293 cells after 5 hrs by luciferase reporter gene based luminescence assay; assay type: cell-based; conditions: Homo sapiens, HEK293, 5 h
How it was run: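 HEK293/NF-κB-luc cells loaded 1 h with 2.5 μM CMFDA, seeded at 10^4 cells/well and incubated overnight. Samples were added, with TNF-α stimulation at 20 ng/mL for 5 h. After lysis, fluorescence was read, then luciferase luminescence. Luminescence was normalized to each well's fluorescence and IC50 derived. Duplicate wells, three independent experiments.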

Row | IC50 [1] | SMILES | Activity (HEK293)
1 | > 50 µM | C[C@H]1NCCc2c1cc1c([nH]c3ccccc31)c2CO | Non-Toxic
2 | 0.4 µM | C=C1C(=O)O[C@@H]2C3O[C@]3(C)CC/C=C(\C)CC[C@@H]12 (stereo partly drawn) | Non-Toxic
3 | 9.4 µM | C/C=C1/COC(=O)[C@@H]2[C@H]1C[C@@H]1NCCc3c1n2c1ccccc31 | Non-Toxic
4 | 8.8 µM | COC(=O)[C@@H]1C[C@@]23CCCN4CC[C@@]5(c6ccccc6N(C)[C@]15CC2)[C@@H]43 | Non-Toxic
5 | – | O=c1cc(-c2ccc(Br)cc2)oc2ccccc12 | Non-Toxic
6 | > 50 µM | COC(=O)c1nccc2c1[nH]c1ccccc12 | Non-Toxic

Row | SMILES | IC50 [1] | Activity (HEK293)
7 | C/C=C1/C[N@+]2(C)C3Cc4c([nH]c5ccc(O)cc45)[C@@H]2C[C@H]1[C@@H]3CO | > 50 µM | Non-Toxic
